Data on five compounds can be found in ChEMBL document CHEMBL1158097, “Kahalalide derivatives from the Indian sacoglossan mollusk Elysia grandifolia” (J Nat Prod, 2006).

pIC50: −log10 of the molar value. Calls of active or inactive are those of the source. The calls are words filed in the database; no cut-off is given here.

One assay has as its system MCF7. Put plainly: Cytotoxicity against human MCF7 cells after 24 hrs by MTT assay. The assay is classed as functional, cell-based. To be noted: MCF7, 24 h. The procedure, abridged: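 MCF7 cells were exposed to compounds for 24 h, and viability was read as MTT reduction by absorbance of reduced MTT at 560 nm. DMSO served as control. Data are mean ± SEM, n = 3.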
The subject of a further assay is Cladosporium cucumerinum. Put plainly: Antifungal activity against Cladosporium cucumerinum DSM 62122 at 5 ug/disk after 24 hrs by agar diffusion assay. To be noted: for zone of inhibition at 5 µg/disc: DSM 62122, 24 h, read-out: IZ. Format: functional. A general note: A growth-free zone around the sample is the usual read-out of agar diffusion tests.
Assay [1] is described as follows: Cytotoxicity against mouse L1578Y cells after 24 hrs by MTT assay. Format: functional, cell-based. For orientation: Tetrazolium dyes change colour on reduction, which living cells bring about.
In a further assay the test system is Bacillus subtilis. Put plainly: Antibacterial activity against Bacillus subtilis DSM 2109 at 5 ug/disk after 24 hrs by agar diffusion assay. Format: functional, organism-based.
In the next assay the test system is Saccharomyces cerevisiae. Put plainly: Antifungal activity against Saccharomyces cerevisiae DSM 1333 at 5 ug/disk after 24 hrs by agar diffusion assay. The assay is classed as functional, organism-based.
For a further assay, the system named is Escherichia coli. Put plainly: Antibacterial activity against Escherichia coli DSM 10290 at 5 ug/disk after 24 hrs by agar diffusion assay. The assay is classed as functional, organism-based.
The test system of a further assay is H4IIE. Put plainly: Cytotoxicity against rat H4IIE cells after 24 hrs by MTT assay. The assay is classed as functional, cell-based.
In the next assay the test system is HeLa. Put plainly: Cytotoxicity against human HeLa cells after 24 hrs by MTT assay. The assay is classed as functional, cell-based.
The subject of a further assay is PC-12. Put plainly: Cytotoxicity against rat PC12 cells after 24 hrs by MTT assay. Format: functional, cell-based.
In the next assay the test system is Cladosporium herbarum. Put plainly: Antifungal activity against Cladosporium herbarum DSM 62121 at 5 ug/disk after 24 hrs by agar diffusion assay. Format: functional. The settings on record: for zone of inhibition at 5 µg/disc: DSM 62121, 24 h, read-out: IZ.

As to `C/C=C1\NC(=O)[C@H](Cc2ccccc2)NC(=O)C(C(C)C)NC(=O)C(C(C)C)NC(=O)[C@H](NC(=O)[C@H](NC(=O)[C@H](CCCN)NC(=O)[C@H]2CCCN2C(=O)C(NC(=O)C(NC(=O)C(NC(=O)[C@@H](CCC(=O)O)NC(=O)CCCCCC(C)C)C(C)C)C(C)C)C(C)C)[C@@H](C)CC)[C@@H](C)OC(=O)C(C(C)C)NC1=O` (some centres undefined) [KAHALALIDE R], the pIC50 (as a rule, the IC50 on a negative log10 scale, so that one unit is a factor of ten) in the assay on MCF7 was 6.85. The zone of inhibition at 5 µg/disc in the assay on Cladosporium cucumerinum was determined as 24 mm; in the assay on Cladosporium herbarum, 16 mm. Moreover, the IC50 (as a rule, the concentration that inhibits the measured activity by half) in assay [1] was determined as 4.28 µM. Also, the outcome in the assay with Bacillus subtilis, with Saccharomyces cerevisiae, in the assay with Escherichia coli, in the assay on H4IIE, in the assay on HeLa and with PC-12 was inactive.

For the compound `CC(C)CCCCCC1CC(=O)N[C@H](C)C(=O)N[C@H](C)C(=O)NC(CC(C)C)C(=O)N2CCC[C@H]2C(=O)NC(CC(C)C)C(=O)N[C@@H](Cc2c[nH]c3ccccc23)C(=O)O1` (some centres undefined) [KAHALALIDE E], the pIC50 in the assay with MCF7 is 5.35.

`C/C=C1\NC(=O)[C@H](Cc2ccccc2)NC(=O)C(C(C)C)NC(=O)C(C(C)C)NC(=O)[C@H](NC(=O)[C@H](NC(=O)[C@H](CCCN)NC(=O)[C@H]2CCCN2C(=O)C(NC(=O)C(NC(=O)C(NC(=O)[C@@H](CCC(=O)O)NC(=O)CCCC(O)CC(C)C)C(C)C)C(C)C)C(C)C)[C@@H](C)CC)[C@@H](C)OC(=O)C(C(C)C)NC1=O` (some centres undefined) [KAHALALIDE S] had a pIC50 in the assay with MCF7 of 5.45. In addition, the outcome in the assay on Cladosporium cucumerinum, in the assay on Bacillus subtilis, in the assay on Saccharomyces cerevisiae, in the assay on Escherichia coli and in the assay with Cladosporium herbarum was inactive.

Consider `C/C=C1\NC(=O)[C@H](Cc2ccccc2)NC(=O)[C@@H](C(C)C)NC(=O)[C@@H]([C@H](C)CC)NC(=O)[C@H](NC(=O)[C@H](NC(=O)[C@H](CCCN)NC(=O)[C@H]2CCCN2C(=O)[C@H](NC(=O)[C@@H](NC(=O)[C@@H](NC(=O)[C@H](NC(=O)CCCC(C)C)C(C)C)[C@@H](C)O)C(C)C)C(C)C)[C@H](C)CC)[C@H](C)OC(=O)[C@H](C(C)C)NC1=O` [KAHALALIDE F], for which, in the assay on MCF7, the pIC50 is 6.66. The zone of inhibition at 5 µg/disc with Cladosporium cucumerinum came out at 24 mm; in the assay with Cladosporium herbarum, 17 mm. The IC50 in assay [1] is 4.26 µM. The outcome in the assay on Bacillus subtilis, in the assay on Saccharomyces cerevisiae, in the assay with Escherichia coli, in the assay with H4IIE, in the assay on HeLa and with PC-12 was inactive.

For the compound NYSTATIN, the values for the inhibition zone (IZ) in the assay with Cladosporium cucumerinum and in the assay on Cladosporium herbarum were 39 mm and 19 mm, respectively.
